Measurements from different studies.
Target: Phosphatidylinositol 4-phosphate 5-kinase type-1 gamma (PIP5K1C, Homo sapiens, UniProt O60331)

Compound	observed	technique	tested at	remaining binding [%]
CCN1CCN(Cc2ccc(C(=O)Nc3ccc(C)c(Oc4ccc5c(c4)CC(=O)N5)c3)cc2C(F)(F)F)CC1	binding	competition with immobilised ligand	1 µM	92
CN(c1nccc(-c2cnn3ncccc23)n1)C1CC1	binding	–	1 µM	100
CN(C(=O)c1ccccc1)c1cc(N(C)c2ccc3c(c2)CCc2ccc(C(=O)NCCN4CCOCC4)cc2C3=O)ccc1F	cell-free assay	competition with immobilised ligand	1 µM	80
c1cncc(-c2cccc(Nc3nccc(NC4CCCCC4)n3)c2)c1	binding	competition with immobilised ligand	10 µM	0
Cc1nc(C2CCN(C(=O)c3ccc(OC(F)(F)F)cc3N)CC2)c2ncc(N3CCN(C)CC3)cc2n1	cell-free assay	competition with immobilised ligand	1 µM	94
O=C(c1ccc(Nc2ncc(Cl)c(-c3cc4ccccc4s3)n2)cc1)N1CCC(N2CCCC2)CC1	binding	competition with immobilised ligand	1 µM	53
N[C@@H]1CCN(c2nccc(-c3cnn4ncccc34)n2)C1	binding	–	1 µM	81
CCOCCn1cc(C(=O)Nc2ccc(-n3nc(-c4cccnc4)cc3C(F)(F)F)cn2)ccc1=O	cell-free assay	competition with immobilised ligand	1 µM	100
CC1CCCN1c1nccc(-c2cnn3ncccc23)n1 (stereo not shown)	binding	–	1 µM	74
CNC(=O)[C@@H]1CC[C@@H](n2c(-c3ccc4cnccc4c3)nc3ccc(C(=O)NCc4cccc(C(N)=O)c4)cc32)C1	binding	competition with immobilised ligand	1 µM	80
CN(C)c1nccc(-c2cnc3ncccn23)n1	binding	–	1 µM	100
COc1ccc2c(c1)O[C@H](c1ccc(OC)c(OC)c1)C[C@@H]2NC(=O)C1(c2ccc3c(c2)OC(F)(F)O3)CC1	cell-free assay	competition with immobilised ligand	1 µM	100
COc1cnc(Nc2cccc(S(N)(=O)=O)c2)nc1N1CCN(c2ccccc2)C(=O)C1	binding	competition with immobilised ligand	1 µM	95
C[C@H]1CCN(c2nccc(-c3cnn4ncccc34)n2)C1	binding	–	1 µM	95
CNC(=O)Nc1ccc2c(c1)CC[C@@]21OC(=O)N(CC(=O)N(Cc2ccc(F)cc2)[C@@H](C)C(F)(F)F)C1=O	cell-free assay	competition with immobilised ligand	1 µM	100
O=C(c1ccc(Nc2nccc(-c3cc4ccccc4s3)n2)cc1)N1CCC(N2CCCC2)CC1	binding	competition with immobilised ligand	1 µM	13
O=C(Nc1c[nH]nc1C(=O)NC1CCNCC1)c1cc(F)cc(F)c1	binding	competition with immobilised ligand	1 µM	87
COc1ccnn2ncc(-c3ccnc(N(C)C)n3)c12	binding	–	1 µM	97
C[C@@]1(Cc2ccc(C#N)cc2)C(=O)N(c2cc(Cl)cc(Cl)c2)c2ncc(C(=O)NC3(c4nc(C5CCC5)no4)CC3)n21	cell-free assay	competition with immobilised ligand	1 µM	100
